# Screening results deposited in PubChem BioAssay by Broad Institute.
# This is a sample that favours compounds with a hit; in the whole collection about 2.8% have one here.
# SR-BI DiI-HDL act: activators of SR-BI mediated HDL lipid uptake | CHO ldlA[mSR-BI] cells, DiI-HDL uptake fluorescence, 3 h; 100 = double the neutral-control signal | activation, % at 12.5 µM | actives 0.096% (n = 320,000);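 active means mean replicate activation of at least 60% and every replicate at or above 60%; inconclusive means mean or all-replicate condition met, but not both; inactive means mean below 60% and not all replicates reaching 60%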;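 further: 0% = median plate neutral-control signal and 100% = twice that signal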
#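 Assay system: LDL receptor-deficient CHO ldlA cells overexpressing murine SR-BI / Medium: BSA-supplemented, HEPES-buffered Ham's F12, pH 7.4 / Probe or stimulus: DiI-labelled HDL at 10 µg/mL final / Timing: compound with DiI-HDL co-incubation, 3 h at 37 °C / Technique: bottom-read cell fluorescence after medium removal, ex 550/em 595 nm / Measure: HDL uptake via cellular fluorescence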
# CAL PDZ FP-1: blocks peptide binding to human CAL PDZ domain; Q9HD26; purified CAL PDZ, TMR-peptide fluorescence polarization, 1 h; inhibition, % at 20 µM; actives 0.02% (n = 330,000); AID 504414;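 active means highest replicate inhibition of at least 40%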;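 further: plate controls were DMSO neutral control wells for no effect and unlabeled competitor peptide control wells for full effect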
#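 Read-out basis: mP drop reported as inhibition | Assay system: Tagged CAL PDZ protein CerCALP, purified | Benchmarks: Unlabelled peptide for full inhibition, DMSO wells as neutral | Schedule: 1 h incubation at room temperature before polarization reading | Buffer or medium: Sodium phosphate/NaCl buffer pH 7.4 with TCEP, IgG, Thesit | Doses: Single point, 20 µM | Measured by: Fluorescence polarization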
# SR-BI HDL uptake: mouse SR-BI HDL lipid transfer inhibition; Q61009; ldlA[mSR-BI] CHO cells, DiI-HDL uptake fluorescence, 3 h; inhibition, % at 12.5 µM; actives 0.96% (n = 320,000);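 active means mean replicate inhibition of at least 70% and a set share of replicates each scoring 70 or more; inconclusive means meets just one of the two criteria; inactive means fails both criteria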;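 further: 0% = median of neutral control wells and 100% = median of positive control wells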
# Target sequence (Q61009 whole entry, looked up): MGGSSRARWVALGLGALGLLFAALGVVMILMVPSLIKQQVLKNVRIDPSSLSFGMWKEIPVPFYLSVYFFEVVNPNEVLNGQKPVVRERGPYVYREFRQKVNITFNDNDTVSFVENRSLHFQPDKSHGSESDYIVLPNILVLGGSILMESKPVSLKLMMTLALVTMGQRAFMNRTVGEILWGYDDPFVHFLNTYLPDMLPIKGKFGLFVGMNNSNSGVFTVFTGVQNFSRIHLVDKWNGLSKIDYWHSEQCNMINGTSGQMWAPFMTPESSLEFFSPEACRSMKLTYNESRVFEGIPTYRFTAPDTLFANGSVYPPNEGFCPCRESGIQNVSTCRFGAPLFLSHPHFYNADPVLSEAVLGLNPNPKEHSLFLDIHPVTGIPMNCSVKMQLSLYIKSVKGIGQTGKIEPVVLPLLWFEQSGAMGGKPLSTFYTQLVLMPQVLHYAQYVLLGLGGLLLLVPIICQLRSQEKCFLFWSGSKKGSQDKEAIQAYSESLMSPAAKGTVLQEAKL
# CAL PDZ FP-2: inhibitors of human CAL PDZ peptide binding; Q9HD26; purified CAL PDZ, TMR-peptide fluorescence polarization, 1 h; inhibition, % at 24.9 µM; actives 0.92% (n = 300,000);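 active means mean inhibition of at least 30% with at least half of replicates also reaching 30%; inconclusive means no clear call, values can overlap the other calls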;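 further: 0% = DMSO neutral control and 100% = excess unlabeled competitor peptide PRC23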
# dFosB act-1: activators of mouse delta FosB homodimer; P13346; purified delta FosB, TAMRA-CDK5 oligo fluorescence polarization; percent of positive-control signal above neutral wells; activation, % at 25 µM; actives 0.99% (n = 340,000);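 active means mean activation above about 17%, with every replicate also reaching it, limit read from the data, passing the limit was not always enough; inconclusive means only one of the two conditions met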
# dFosB act-2: delta FosB (mouse) homodimer activation | AID 588690 | 2,400 tested, under 10 active | shares compounds with dFosB act-1 | purified delta FosB, TAMRA-CDK5 oligo fluorescence polarization; normalised: neutral wells 0, positive control 100 | activation, % at 24.9 µM;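 active means highest replicate activation at or above 34% and every replicate reaching that threshold; inconclusive means meets only one of the two criteria; inactive means meets neither criterion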;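 further: higher polarization means more probe DNA bound by delta FosB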
# * hit, by the source's call; ? = inconclusive; nt = not tested or not shown.
SMILES,SR-BI DiI-HDL act,CAL PDZ FP-1,SR-BI HDL uptake,CAL PDZ FP-2,dFosB act-1,dFosB act-2
O=C(NC1CCC(CC2CCC(NC(=O)C(Cl)Cl)CC2)CC1)C(Cl)Cl (stereo not drawn),-15.6,0.8,15.6,-2.5,58.5*,5.8
Cc1ccc(Cl)cc1Nc1nc(-c2sc(NC(=O)c3ccco3)nc2C)cs1,-72.8,-0.5,?,1.3,6.5,nt
O=C1NC2(c3ccccc3)NC(=O)NC2(c2ccccc2)N1 (stereo not drawn),4.1,-1.7,-4.1,nt,-8.7,nt
CC1CC(C)CN(S(=O)(=O)c2ccc(C(=O)Nc3sccc3C(N)=O)cc2)C1 (stereo not drawn),6.0,0.1,-6.3,nt,28.6*,1.9
COc1ccc(Cl)cc1S(=O)(=O)N(C)CC(=O)NCc1ccccn1,nt,-0.9,nt,-3.4,-1.0,nt
Nc1nonc1-c1nc2ccccc2n1CC(=O)Nc1ccccc1,6.8,-2.4,-6.8,-1.3,33.1*,2.3
CO/N=C/C(C#N)=C/c1cc(C(=O)c2ccc(F)cc2)cn1C,-48.1,-0.5,48.1,nt,50.2*,3.4
COCCn1ccc2c(OCC(=O)Nc3ccccc3OC)cccc2c1=O,-6.4,-6.9,6.4,-5.0,-15.9,nt
COc1ccc(C(=O)Sc2ccc(Cl)cc2)cc1OC,16.2,1.1,-16.2,-2.2,20.7*,-2.2
CC(=O)c1ccc(NC(=O)c2cccc(N3C(=O)c4ccccc4C3=O)c2)cc1,18.5,-1.7,-18.5,-1.4,78.1*,1.0
CC(=O)NCCc1ccc(C(=O)COC(=O)C2CCCCC2)cc1,5.5,0.0,-5.5,-2.1,-10.6,nt
O=C(O)c1ccc(-c2nc(-c3ccccc3)c(-c3cccs3)[nH]2)cc1,nt,-2.7,nt,-2.9,2.0,nt
O=C1CCc2cc(S(=O)(=O)N3CCN(c4ccccc4F)CC3)ccc2N1,11.6,-1.9,-11.6,1.0,-8.5,nt
CCCn1c(C(C)NS(=O)(=O)c2ccccc2)n[nH]c1=S (stereo not drawn),-12.0,-1.4,12.0,0.5,-4.1,nt
O=C(CO/N=C/c1c(Cl)cccc1Cl)NNC(=O)c1cccc(Cl)c1,-1.7,0.8,1.7,-7.0,43.1*,-0.4
COc1ccc(C(=O)Nc2cnn(Cc3c(F)cccc3Cl)c2)cc1OC,nt,-3.0,nt,-6.1,-3.2,nt
COc1cc2c(cc1OC)CN(C(=O)Cc1c(F)cccc1Cl)CC2,3.6,-0.2,-3.6,-3.5,-0.8,nt
COc1ccccc1-n1c(SC)nc2c(sc(=S)n2-c2ccccc2)c1=O,5.8,-0.2,-5.8,2.0,24.2*,0.8
Cc1ccc(S(=O)(=O)Nc2ccccc2C=Nc2cccc(C)c2C)cc1,35.4,-3.4,-35.4,-1.4,-3.1,nt
O=C(N/N=C/c1ccccn1)c1cc(-c2ccc3ccccc3c2)n[nH]1,-10.2,-2.3,10.2,-2.8,18.9*,3.1
NC(=O)c1nsc(C(=O)N(c2ccccc2)C(C(=O)NC2CCCC2)c2ccncc2)c1N (stereo not drawn),nt,-3.5,nt,-2.2,-5.2,nt
CC(C)N1C(=O)CCN(C=O)c2ccccc21,25.2,-10.1,-25.2,1.5,-0.6,nt
COc1ccc(NC(=O)c2cccc(N3C(=O)c4ccc(C(=O)Nc5ccc(OC)c(O)c5)cc4C3=O)c2)cc1O,-52.7,-0.3,52.7,5.8,-6.6,nt
COCc1c(C#N)c(NCc2cc(OC)c(OC)c(OC)c2)nc(C)c1[N+](=O)[O-],-71.0,-1.2,?,-5.0,3.4,nt
Cc1ccc(NC(=O)c2cc(=O)c3ccccc3o2)cc1S(=O)(=O)N1CCOCC1,-69.7,-6.6,69.7,-10.8,2.8,nt
SMILES,SR-BI DiI-HDL act,CAL PDZ FP-1,SR-BI HDL uptake,CAL PDZ FP-2,dFosB act-1,dFosB act-2
CC(C)C[C@@H](CN1CCC[C@@H]1CN1C(=O)C(=O)NC[C@@H]1Cc1ccccc1)N1C[C@H](Cc2ccccc2)N(CC2CCCCCC2)C(=O)C1=O,-4.2,0.0,4.2,-5.6,34.6*,4.8
Cc1cc(Cl)ccc1NC(=S)NCC(C)C,-65.4,-0.3,65.4,-3.1,1.3,nt
COC(=O)c1ccc(COC(=O)C2CCN(S(=O)(=O)c3ccc(C)c(C)c3)CC2)o1,17.4,-1.6,-17.4,-3.3,-5.2,nt
CCCCN(C(=O)c1cc(Cl)nc2ccccc12)c1c(N)n(Cc2ccccc2)c(=O)[nH]c1=O,23.1,-2.0,-23.1,-0.6,26.5*,-1.3
COc1cc(OC)c(/C=N/NC(=O)c2ccc(NC(C)=O)cc2)cc1Br,-70.7,-2.3,?,-2.4,27.5*,-2.4
Cc1ccc(C(=O)NCC(=O)Nc2ccc(C)c(S(=O)(=O)Nc3ccc(Cl)cc3)c2)s1,-22.6,-0.4,22.6,-6.7,35.5*,0.4
COc1ccc(C(=O)N2C(=O)c3ccc(N)cc3C2=O)cc1,4.4,-1.2,-4.4,-5.9,49.5*,3.9
COc1ccc(CCNC(=O)Cn2nnc(C(=O)Nc3ccc(Br)cc3)c2N)cc1OC,-51.9,-2.9,51.9,-3.0,14.6,nt
CC1(C)NC(=S)NC1=S,14.4,-0.1,-14.4,nt,12.9,nt
CCn1c(C)c(P(c2ccccc2)c2ccccc2)[n+]2ccccc12,nt,nt,nt,-1.1,-7.0,nt
Cn1c2ccccc2c(=O)c2cc(C#Cc3ccccn3)ccc21,13.9,-1.3,-13.9,-4.7,-15.1,nt
COc1ccc(/C=N/NC(=O)c2ccco2)cc1COc1ccc(F)cc1,-64.2,-0.1,64.2,6.5,74.5*,3.4
O=C(Nc1nc2c(F)c(F)c(F)cc2s1)c1ccco1,15.4,-0.1,-15.4,-1.4,29.9*,1.8
O=C(NNC(=O)c1ccc(NC(=O)c2ccccc2)cc1)c1ccc(F)cc1,-12.0,-1.4,12.0,47.7*,38.7*,6.8
Cc1cccc(C)c1NC(=O)COC(=O)c1ccc(N2CCCC2)c([N+](=O)[O-])c1,1.0,-2.2,-1.0,-1.8,51.1*,6.2
Cc1ccc(-n2nc3c(=O)n(CC(=O)NCCc4ccc(Cl)cc4)nc(C)c3c2C)cc1,-61.8,-1.6,61.8,-5.0,50.6*,0.1
CCOc1ccc(NC(=O)Cn2cc(C(=O)CC)c3ccccc32)cc1,-18.3,1.0,18.3,7.3,40.7*,4.1
O=C(Cc1ccccc1)NNC1CC(=O)N(c2ccc(Cl)cc2)C1=O (stereo not drawn),24.8,0.2,-24.8,-3.8,-1.4,nt
Cc1ccc(Cn2c(CCNc3nc(-c4ccc(C)cc4)cs3)nc3cc(C(=O)NCCCO)ccc32)cc1,-6.0,0.9,6.0,-1.5,23.4*,1.3
